Source: paper PMC10826612 (Food Chemistry: X, 2024)

Columns and labels:
tyrosinase (TYR) [1] = target: T1, tyrosinase (TYR) (Agaricus bisporus, UniProt C7FF04); assay: UV spectra measurement of TYR with inhibitor; assay type: binding
tyrosinase (TYR) [2] = target: T1, tyrosinase (TYR); assay: ANS fluorescence assay; assay type: binding; conditions: 6f 60 µM (533 nm at 0 µM)
tyrosinase (TYR) [3] = target: T1, tyrosinase (TYR); assay: Fluorescence quenching titration of TYR; assay type: binding
HEK-293 cells = assay: CCK-8 cell viability assay; assay type: cell-based, human; conditions: in words
How it was run: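 Log-phase HEK-293 cells were seeded at 1 × 10^5 cells/well and held at 37 °C for 24 h. They were then exposed for 24 h to test compound at 4, 12, 36 or 108 µM, prepared in PBS. Wells were washed twice with PBS, and medium containing 10 % CCK-8 was added. Absorbance at 450 nm was read after 2 h.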

tyrosinase (TYR) [4] = target: T1, tyrosinase (TYR); assay: Kinetic analysis of TYR; assay type: biochemical; conditions: Lineweaver-Burk plot
tyrosinase (TYR) [5] = target: T1, tyrosinase (TYR); assay: CD spectroscopy of TYR secondary structure; assay type: binding; conditions: molar ratio 1:6

T1 sequence (C7FF04 1-392): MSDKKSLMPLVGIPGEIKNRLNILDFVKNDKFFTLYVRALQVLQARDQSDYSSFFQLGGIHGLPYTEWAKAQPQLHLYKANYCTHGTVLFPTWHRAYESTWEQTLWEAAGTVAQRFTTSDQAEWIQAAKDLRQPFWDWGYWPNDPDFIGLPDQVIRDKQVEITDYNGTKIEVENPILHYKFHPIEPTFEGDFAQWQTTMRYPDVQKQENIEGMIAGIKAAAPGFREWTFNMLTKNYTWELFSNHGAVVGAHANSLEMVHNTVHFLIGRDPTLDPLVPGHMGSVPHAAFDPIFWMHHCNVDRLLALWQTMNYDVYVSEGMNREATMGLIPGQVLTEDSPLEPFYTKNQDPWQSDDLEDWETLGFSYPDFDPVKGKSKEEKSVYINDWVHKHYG

CCCc1cc(=O)oc2cc(OCc3cc(=O)c(O)co3)ccc12 [Compound 6f]
effect on the UV absorption peak of TYR at 280 nm (tyrosinase (TYR) [1]): significantly reduced the absorption peak of TYR at 280 nm | maximum emission wavelength of ANS-TYR fluorescence (tyrosinase (TYR) [2]): 500 nm | quenching constant Kq (tyrosinase (TYR) [3]; Stern-Volmer plot): 3.95 × 10^12 L/mol S^-1 | number of binding sites n (tyrosinase (TYR) [3]; double reciprocal equation): 1.12 | mode of action on TYR (quenching type) (tyrosinase (TYR) [3]; multispectral experiments): static quenching | cytotoxicity (HEK-293 cells): low cytotoxicity | inhibition type (tyrosinase (TYR) [4]): mixed-type inhibitor | α-Helix content of TYR (tyrosinase (TYR) [5]): 32.50% | β-Turn content of TYR (tyrosinase (TYR) [5]): 17.20% | β-sheet content of TYR (tyrosinase (TYR) [5]): 17.50%
